Experimental data from ChEMBL document CHEMBL2331365, “Discovery of novel 2-hydroxydiarylamide derivatives as TMPRSS4 inhibitors” (Bioorg Med Chem Lett, 2013).
Structures can show the parent of a compound that is named as a salt.

Assays:
[1] = target: T1, Transmembrane protease serine 4 (Homo sapiens, UniProt Q9NRS4); assay: Inhibition of N-terminal His6-tagged recombinant TMPRSS4 (unknown origin) fused with enterokinase cleavage sequence DYKDDDGDYKDDDDK expressed in Escherichia coli BL21 (DE3) using Z-Phe-Arg-7-amido-4-methylcoumarin hydrochloride as substrate by fluorometric analysis
[2] = Cytotoxicity against human SW480 cells overexpressing TMPRSS4 assessed as cell viability at 0.1 uM after 2 days by CCK-8 assay; assay type: cell-based; settings: read-out: Activity
Procedure, shortened: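 Seeded at 10,000 cells/well, exposed to 0.1 µM compound or none at 37 °C for 2 days; CCK-8 reagent added and absorbance read at 450 nm. Higher value taken as lower cytotoxicity.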

[3] = target: T1, Transmembrane protease serine 4; assay: Inhibition of TMPRSS4 in human SW480 cells assessed as inhibition of cell invasion at 0.1 uM relative to control; assay type: cell-based
Procedure, shortened: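 SW480 cells overexpressing TMPRSS4 (clone T19) left to invade reconstituted basement membrane (Matrigel) with 0.1 µM compound present. Invasion expressed as percent inhibition relative to DMSO negative control.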

T1 sequence (Q9NRS4 whole entry, the tested form may be a part): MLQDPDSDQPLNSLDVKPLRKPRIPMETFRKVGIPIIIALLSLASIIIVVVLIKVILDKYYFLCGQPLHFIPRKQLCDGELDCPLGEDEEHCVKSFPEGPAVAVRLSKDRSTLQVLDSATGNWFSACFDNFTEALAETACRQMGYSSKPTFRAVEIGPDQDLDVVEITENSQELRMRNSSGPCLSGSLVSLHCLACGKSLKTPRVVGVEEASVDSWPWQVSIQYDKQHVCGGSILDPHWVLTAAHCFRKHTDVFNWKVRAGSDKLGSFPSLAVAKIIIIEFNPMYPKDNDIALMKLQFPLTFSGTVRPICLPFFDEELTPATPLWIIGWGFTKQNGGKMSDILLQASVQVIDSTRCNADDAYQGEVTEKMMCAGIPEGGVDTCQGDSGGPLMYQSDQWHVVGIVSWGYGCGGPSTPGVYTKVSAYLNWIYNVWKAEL

Row | Compound | IC50 [1] | viability at 48 h, 0.1 µM [2] | inhibition [3]
1 | COc1c(C(F)(F)F)cc(NC(=O)c2cc(Cl)ccc2O)cc1C(F)(F)F | 12 µM | – | –
2 | O=C(Nc1cc(C(F)(F)F)ccc1C(F)(F)F)c1cc(Cl)ccc1O | 20 µM | – | –
3 | O=C(Nc1ccc(Cl)c(C(F)(F)F)c1)c1cc(Cl)ccc1O | 35 µM | – | –
4 | NCCc1ccc(S(=O)(=O)F)cc1 [4-AMINOETHYLBENZENESULFONYL FLUORIDE HYDROCHLORIDE] | 39 µM | – | –
5 | O=C(Nc1ccccc1)c1cc(Cl)ccc1O | 50 µM | – | –
6 | O=C(Nc1cc(C(F)(F)F)cc(C(F)(F)F)c1)c1cc(Br)ccc1O | 13 µM | – | –
7 | O=C(Nc1cc(C(F)(F)F)cc(C(F)(F)F)c1)c1ccc2ccccc2c1O | > 100 µM | – | –
8 | O=C(Nc1cc(C(F)(F)F)cc(C(F)(F)F)c1)c1ccccc1O | > 100 µM | – | –
9 | O=C(Nc1cc(Cl)c(Cl)c(Cl)c1)c1cc(Cl)ccc1O | > 100 µM | – | –
10 | COc1cc(NC(=O)c2cc(Cl)ccc2O)cc(C(F)(F)F)c1 | 16 µM | – | –
11 | O=C(Nc1cc(C(F)(F)F)cc(C(F)(F)F)c1)c1cccc(Cl)c1O | 12 µM | – | –
12 | N#Cc1ccc(NC(=O)c2cc(Cl)ccc2O)cc1 | 76 µM | – | –
13 | O=C(Nc1ccc(C(F)(F)F)c(C(F)(F)F)c1)c1cc(Cl)ccc1O | 13 µM | – | –
14 | O=C(Nc1ccc(C(F)(F)F)cn1)c1cc(Cl)ccc1O | > 100 µM | – | –
15 | O=C(Nc1ccc(Cl)nc1)c1cc(Cl)ccc1O | > 100 µM | – | –
16 | O=C(Nc1ncccn1)c1cc(Cl)ccc1O | > 100 µM | – | –
17 | O=C(Nc1cc(C(F)(F)F)cc(C(F)(F)F)c1)c1c[nH]c2ccccc2c1=O | > 100 µM | – | –
18 | NC(=O)c1ccc(O)c(C(=O)Nc2cc(C(F)(F)F)cc(C(F)(F)F)c2)c1 | > 100 µM | – | –
19 | O=C(Nc1cccc(C(F)(F)F)c1)c1cc(Cl)ccc1O | 13 µM | – | –
20 | O=C(Nc1cc(C(F)(F)F)c(Br)c(C(F)(F)F)c1)c1cc(Cl)ccc1O | 6 µM | 89% | 53%

Row | Compound | IC50 [1] | viability at 48 h, 0.1 µM [2] | inhibition [3]
21 | Cc1cc(C)cc(NC(=O)c2cc(Cl)ccc2O)c1 | 39 µM | – | –
22 | O=C(Nc1ccnc(Cl)c1)c1cc(Cl)ccc1O | > 100 µM | – | –
23 | N#Cc1ccc(O)c(C(=O)Nc2cc(C(F)(F)F)cc(C(F)(F)F)c2)c1 | 19 µM | – | –
24 | O=C(NCc1cc(C(F)(F)F)cc(C(F)(F)F)c1)c1cc(Cl)ccc1O | 18 µM | – | –
25 | COc1ccc(O)c(C(=O)Nc2cc(C(F)(F)F)cc(C(F)(F)F)c2)c1 | 29 µM | – | –
26 | N#Cc1ccc(NC(=O)c2cc(Cl)ccc2O)nc1 | 80 µM | – | –
27 | O=C(Nc1cc(C(F)(F)F)ccc1F)c1cc(Cl)ccc1O | 28 µM | – | –
28 | O=C(Nc1cc(C(F)(F)F)cc(C(F)(F)F)c1)c1cc(Cl)ccc1O [IMD-0354] | 11 µM | 90% | 45%
29 | O=C(Nc1cc(C(F)(F)F)cc(C(F)(F)F)c1)c1cc(Cl)ccc1OCc1ccccc1 | > 100 µM | – | –
30 | O=C(Nc1cc(Br)cc(C(F)(F)F)c1)c1cc(Cl)ccc1O | 12 µM | 93% | 43%
31 | O=C(Nc1cc(C(F)(F)F)cc(C(F)(F)F)c1)c1ccc(Cl)cc1O | 12 µM | – | –
32 | CC(=O)Oc1ccc(Cl)cc1C(=O)Nc1cc(C(F)(F)F)cc(C(F)(F)F)c1 | > 100 µM | – | –
33 | O=C(Nc1ccc(Br)c(C(F)(F)F)c1)c1cc(Cl)ccc1O | 30 µM | – | –
34 | O=C(Nc1cc(C(F)(F)F)cc(C(F)(F)F)c1)c1cc(F)ccc1O | 29 µM | – | –
35 | Cc1ccc(O)c(C(=O)Nc2cc(C(F)(F)F)cc(C(F)(F)F)c2)c1 | 28 µM | – | –
36 | O=C(Nc1cnc2ccccc2c1)c1cc(Cl)ccc1O | 85 µM | – | –
37 | O=C(Nc1cc(C(F)(F)F)cc(C(F)(F)F)c1)c1cc([N+](=O)[O-])ccc1O | 12 µM | 96% | 26%
38 | O=C(Nc1cc(Cl)cc(Cl)c1)c1cc(Cl)ccc1O | 19 µM | – | –
39 | Cc1c(C(F)(F)F)cc(NC(=O)c2cc(Cl)ccc2O)cc1C(F)(F)F | 10 µM | 90% | 43%
40 | O=C(Nc1cc(C(F)(F)F)cc(C(F)(F)F)c1)c1cc(Cl)cnc1O | > 100 µM | – | –
